Tests used:
[1] = Partition coefficient (logP); format: physicochemical; details: octanol/water
Method in brief: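 Partition coefficient calculated as P = C(octanol)/C(H2O), using the method of Fujita et al.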

[2] = system: Rattus norvegicus; test: Hyperglycemic activity and change in blood glucose concentration was reported 2 hours after administration of 100 mg/Kg perorally.; format: functional
Method in brief: (§1)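 Overnight-fasted rats dosed orally at 100 mg/kg as a suspension in 1% tragacanth in distilled water. Tail capillary blood sampled at 0, 2 and 4 h after dosing. Serum glucose measured by spectrophotometry of enzymatically produced NADH2. Change is expressed relative to time zero as mean ± SEM of four animals; plus means a rise, minus a fall; p<0.05 marks significance.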

[3] = system: Rattus norvegicus; test: Hyperglycemic activity and change in blood glucose concentration was reported 4 hours after administration (100 mg/Kg perorally); format: functional; method in brief: as §1
[4] = system: Rattus norvegicus; test: Hyperglycemic activity and change in blood glucose concentration was reported 2 hours after administration of 100 mg/Kg perorally; format: functional; method in brief: as §1
[5] = system: Rattus norvegicus; test: Hyperglycemic activity and change in blood glucose concentration was reported 4 hours after administration of 100 mg/Kg perorally; format: functional; method in brief: as §1

| logP [1] | SMILES | Change [2] | Change [3] | Change [4] | Change [5] |
| --- | --- | --- | --- | --- | --- |
| 1.27 | O=C(NN1CCC=C(F)C1)c1ccccc1 | 64% | 42% |  |  |
| 0.949 | COC(=O)CCC1=CCN(NC(=O)c2ccccc2)CC1 | -9% | -9% |  |  |
| 0.74 | COC(=O)CCC1=CCCN(NC(=O)c2ccccc2)C1 | -2% | 6% |  |  |
| 1.2 | CC1=CCN(NC(=O)c2ccccc2)CC1 | 48% | 43% |  |  |
| 1.52 | CC(=O)OCCCC1=CCN(NC(=O)c2ccccc2)CC1 | 2% | 3% |  |  |
| 1.17 | O=C(NN1CCC=CC1=O)c1ccccc1 | 1% | 4% |  |  |
| 0.0414 | CC(O)C1=CCN(NC(=O)c2ccccc2)CC1 (stereo unspecified) | -10% | -5% |  |  |
|  | O=C(NN1CC=CCC1)c1ccccc1 | 78% | 50% |  |  |
| 1.22 | O=C(NN1CC=C(CCCO)CC1)c1ccccc1 | 4% | -6% |  |  |
| 1 | O=C(O)CCC1=CCN(NC(=O)c2ccccc2)CC1 | -4% | 7% |  |  |
| 0.447 | CC(O)C1=CCCN(NC(=O)c2ccccc2)C1 (stereo unspecified) | -8% | -16% |  |  |
| 0.699 | CC1CC=CCN1NC(=O)c1ccccc1 (stereo unspecified) | 12% | 16% |  |  |
| 1.35 | CC1=C(C)CN(NC(=O)c2ccccc2)CC1 | 27% | 20% |  |  |
| 0.908 | COCCCC1=CCCN(NC(=O)c2ccccc2)C1 | -10% | -11% |  |  |
| -0.0969 | CC(=O)C1=CCCN(NC(=O)c2ccccc2)C1 | -5% | -17% |  |  |
| 1.16 | COC1=CCN(NC(=O)c2ccccc2)CC1 |  |  | 5% | 7% |
| 1.12 | O=C(NN1CCC=C(CCCO)C1)c1ccccc1 | -2% | -6% |  |  |
| 0.643 | O=C(NN1CC=C(CO)CC1)c1ccccc1 | -10% | -14% |  |  |
| 1.37 | CC1=CCCN(NC(=O)c2ccccc2)C1 | 124% | 116% |  |  |
| 1.62 | COC1=CCCN(NC(=O)c2ccccc2)C1 |  | -9% | -7% |  |
| 1.49 | CC(=O)OCCCC1=CCCN(NC(=O)c2ccccc2)C1 | -8% | 7% |  |  |
| 0.38 | CC(=O)C1=CCN(NC(=O)c2ccccc2)CC1 | -12% | -19% |  |  |
| 1.18 | O=C(O)CCC1=CCCN(NC(=O)c2ccccc2)C1 | -14% | -4% |  |  |
| 1.49 | COCCCC1=CCN(NC(=O)c2ccccc2)CC1 | 1% | -9% |  |  |
| 1.37 | C=C1C=CCN(NC(=O)c2ccccc2)C1 |  | 4% | 5% |  |
|  | CCCNC(=O)NS(=O)(=O)c1ccc(Cl)cc1 [CHLORPROPAMIDE] |  | -38% | -42% |  |

Reference: ChEMBL document CHEMBL1123654, “Synthesis of N-(3,6-dihydro-1(2H)-pyridinyl)benzamides with hyperglycemic-hypoglycemic activity” (J Med Chem, 1987)
